In ChEMBL document CHEMBL4513216, “Probing the Open Global Health Chemical Diversity Library for Multistage-Active Starting Points for Next-Generation Antimalarials” (ACS Infect Dis, 2020) one finds cytotoxicity data, which are given here for 70 compounds.

A short description of the series: Toxicity liver stage against HepG2, at 10uM. It is filed as cell-based. Particulars: human, HepG2-A16-CD81EGFP cells; read-out: INHIBITION
The arrangement: test concentration 10 uM, cell line HepG2-A16-CD81EGFP. A digest of the protocol:
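Uninfected HepG2-A16-CD81EGFP cells, 3 × 10^3 per well, 1536-well, plated on prespotted compound at 10 μM final, parasite-free screening media added to match infected plates; puromycin 10 μM positive, DMSO 0.5% negative; run in parallel with 48 h PbLuc assay at 37 °C, 5% CO2; viability by CellTiter-Glo luminescence, normalized to controls.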

Each structure is given as a SMILES string.

Turning to `COCCNc1nnc(-c2ccc(C)nc2)s1`, the cytotoxicity at 10 µM is -8.55%.

Turning to `CCOC(=O)c1coc(N2CCC(C(C)N3CCCC3)CC2)n1` (stereo not given), the cytotoxicity at 10 µM was -1.89%. In the case of `Cc1c(C)n(Cc2ccccn2)c2nc3c(c(N)c12)CCCCCC3`, the cytotoxicity at 10 µM was found to be 9.15%. Regarding `Cc1cc(NC(=O)CNC(C)(C)c2ccccc2)on1`, the cytotoxicity at 10 µM is -8.18%. Turning to `Cc1cc(C)n(C2CCCN(C(=O)Cc3csc(C)n3)C2)n1` (stereo not given), the cytotoxicity at 10 µM is -10.4%. Take `O=C([C@H]1CC[C@@H]2[C@@H](CCN2C2CCCCC2)O1)N1CCOCC1`: the cytotoxicity at 10 µM is 7.19%.

For the compound `CCn1cc(SCC(=O)N2CCCC(O)(CO)C2)c2ccccc21` (stereo not given), the cytotoxicity at 10 µM turned out to be 6.37%. With `CC(C)CNC(=O)[C@H]1C[C@H]2CN(Cc3cccnc3)C[C@@H]1O2` the figure was -1.16%; with `O=C(CN1CCc2cncnc2C1)Nc1ccc(Cl)cn1`, -3.24%. On to `CC(C)(C)OC(=O)N[C@@H]1C[C@@H](O)CN(C(=O)c2ccc(F)cc2)C[C@H]1O`, for which the cytotoxicity at 10 µM turned out to be 2.57%. As for `Cn1ccnc1CN1CCc2onc(COCC3CC3)c2C1`, the cytotoxicity at 10 µM is 6.86%.

Regarding `CN(C)CC1(O)CCCN(Cc2ccccc2OCC(=O)N(C)C)C1` (stereo not given), the cytotoxicity at 10 µM is -1.21%. Take `CCNC(=O)c1ccc2c(c1)nc1n2CCN(Cc2ccco2)C1`: the cytotoxicity at 10 µM is -5.64%.

Regarding `Cn1cccc1C(O)CNC(=O)c1ccc(F)c(F)c1` (stereo not given), the cytotoxicity at 10 µM was -1.29%.

Turning to `CCS(=O)(=O)N1CCN(C(=O)NC(C)C)CC2(CNC(=O)C2)C1` (stereo not given), the cytotoxicity at 10 µM is -0.82%. Regarding `CCc1n[nH]c(C2CN(C(=O)c3ccc4c(c3)CCCC4)CCO2)n1` (stereo not given), the cytotoxicity at 10 µM was -16.1%. For `CN1CCc2[nH]cnc2C12CCN(C(=O)CCc1cccs1)CC2` the value was -1.19%.

For the compound `Cc1nn(C)c2ncc(S(=O)(=O)N3CCN4CCCC4C3)cc12` (stereo not given), the cytotoxicity at 10 µM stood at 2.6%. For `CN(CC(=O)NCCC#N)C(c1ccccc1)c1ccc(F)cc1` (stereo not given) the value was -4.34%; for `CCN(CC)Cc1ccc(C(=O)NC2CCc3cc(Cl)ccc32)o1` (stereo not given), -3.81%; for `Cc1ccc(-c2csc3c(=O)[nH]c(N4CCCC(C(=O)O)C4)nc23)cc1` (stereo not given), -68%. Regarding `CC(=O)N1CCN(c2cnnc(N3CCCC3)c2)CC1`, the cytotoxicity at 10 µM was 8.19%.

As for `CC(C)C1CN(Cc2cnc(N(C)C)nc2)CCCN1CC1CC1` (stereo not given), the cytotoxicity at 10 µM was -6%. With `Cc1noc(C)c1CN1CCCC(CN(C(=O)OC(C)(C)C)C(C)C)C1` (stereo not given) the figure was 2.42%.

With `CCc1ccc(C(=O)N2CCCC2c2c(C)nn(C)c2OC)o1` (stereo not given), the cytotoxicity at 10 µM turned out to be 6.16%. As to `CCOc1cccc(COC(=O)c2scnc2C)n1`, the cytotoxicity at 10 µM is -0.966%.

`COc1ccc(S(=O)(=O)Nc2cccnc2-n2cncn2)cc1C`: the cytotoxicity at 10 µM was -6.87%.

On to `O=C([C@H]1CCCO1)N1CCc2ncnc(NC3CC3)c2CC1`, for which the cytotoxicity at 10 µM is -12.6%. On to `CC(=O)N(Cc1ncc(C)o1)C1CCN(Cc2ccccc2F)C1` (stereo not given), for which the cytotoxicity at 10 µM is -8.08%. For `COc1ccc(S(=O)(=O)N2CCn3cnc(COCC4CC4)c3C2)cc1` the value was -0.262%. For `CC1CN(C)CCN1C(=O)c1cccn1Cc1cccnc1` (stereo not given), the cytotoxicity at 10 µM is -13.5%. For `CCc1nc(NCCn2cccn2)c2c(n1)c(C)nn2C` the value was 5.97%; for `COc1ccc(-c2nnc(SC(C)C(=O)NC3CCCC3)[nH]2)c(OC)c1` (stereo not given), 36.4%.

As to `O=C(NCCCn1nc2ccccn2c1=O)NC(C1CC1)C1CC1`, the cytotoxicity at 10 µM turned out to be 2.74%. With `COCC(=O)Nc1cc(S(=O)(=O)C(F)(F)F)ccc1OC`, the cytotoxicity at 10 µM amounted to 17.3%. `Cc1cc(-c2cc(S(=O)(=O)N3C[C@H](C4CC4)[C@@H](N)C3)c(C)s2)on1`: the cytotoxicity at 10 µM is 3.37%.

For the compound `Cc1cccc(NC(=O)c2cnc(C3CCCNC3)cn2)n1` (stereo not given), the cytotoxicity at 10 µM amounted to 3.04%. For `CC(=O)N1CCN(S(=O)(=O)c2ccc(C)c(F)c2)CC1` the value was -9.42%; for `COCC(=O)N1CCN(C(=O)c2scnc2C)CC1`, -9.75%; for `CO[C@H]1CC[C@H]2[C@H]1OCCN2Cc1ccc(F)c(F)c1`, 22.3%. With `CCOCCCC(=O)NC1CCN(C(C)c2ccccc2)CC1` (stereo not given), the cytotoxicity at 10 µM came out at 4.05%. With `CC(C#N)CN(C)Cc1ccc(Cl)c2cccnc12` (stereo not given), the cytotoxicity at 10 µM was -40.4%. For the compound `COCCN1C(=O)CCC12CCC(NC(=O)c1cc(C)on1)CC2` (stereo not given), the cytotoxicity at 10 µM amounted to 3.94%. With `O=C(c1ccco1)N1C[C@@H]2CN(c3ccccn3)C[C@@H]2C1` the figure was -1.27%; with `CN(Cc1ccco1)C(=O)NCc1ccnc(SC(C)(C)C)c1`, 14.4%. On to `CC(C)CN1CC(O)CN(S(=O)(=O)c2ccccc2)CC1=O` (stereo not given), for which the cytotoxicity at 10 µM worked out at 1.74%. With `COc1ccc(OCCN(C)Cc2nc3c(cnn3C)c(=O)[nH]2)cc1` the figure was -4.03%; with `CC[C@@H](C)[C@H](NC(=O)CCn1cc(C(C)=O)c2ccccc21)C(=O)O`, -5.27%; with `Cc1ccc(N2CCN(Cc3ccccc3)C3(CCNCC3)C2=O)cn1`, 12.1%.

Regarding `O[C@]12CCNC[C@H]1CN(c1nccc3ccccc13)CC2`, the cytotoxicity at 10 µM turned out to be 12.3%. For `CCc1noc(CN(Cc2ccc3c(c2)OCO3)C2CCCC2)n1` the value was -0.315%; for `CN1CCc2nc3cc(C(=O)NCc4cccs4)ccc3c(=O)n2CC1`, 0.207%; for `Cc1n[nH]c(=O)c2c(NC(=O)CN3CCCC(C(F)(F)F)C3)oc(C)c12` (stereo not given), -4.87%. Regarding `CCc1nnc2n1CCN(Cc1ccc(C(=O)N3CCCC3)cc1)C2`, the cytotoxicity at 10 µM is -3.29%. Take `Cc1ccc(N(C)CC(O)COCc2ccccc2)c(C)c1` (stereo not given): the cytotoxicity at 10 µM was determined as 3.67%. On to `Cc1cc(F)c(S(=O)(=O)NCc2ccnc(N(C)C)n2)cc1F`, for which the cytotoxicity at 10 µM was -156%. Regarding `O=C(c1csc(-c2ccc(C(F)(F)F)cc2)n1)N1CCCNCC1`, the cytotoxicity at 10 µM was 6.24%. For `COc1ccc(CN2C[C@@H]3COC[C@]3(CN(C)C)C2)cc1`, the cytotoxicity at 10 µM is -1.75%. `O=C(c1ccn[nH]1)N1CCCC(n2cncn2)C1` (stereo not given): the cytotoxicity at 10 µM was determined as 1.56%.

On to `O=C(c1cc(-n2cccn2)ccn1)N1CCOc2ncccc21`, for which the cytotoxicity at 10 µM is -0.554%. Take `COc1ccc(NC(=O)N2CCC3(CC2)NC(=O)CC3C(=O)O)c(C)c1` (stereo not given): the cytotoxicity at 10 µM is -7.34%. Turning to `Cc1ccc(NC(=O)N2CCN(Cc3noc(C4CC4)n3)CC2)cc1`, the cytotoxicity at 10 µM came to 4.88%. Take `Cc1ccc(CNC(=O)Cn2ncc3c2c(C)nn3C)cc1`: the cytotoxicity at 10 µM was 22.2%. Consider `O=C(c1cccnc1)N1C[C@@H]2OCC(=O)N(Cc3cccnc3)[C@@H]2C1`, for which the cytotoxicity at 10 µM came to 2.08%. With `NCCn1cc(C(=O)N2CCCCCC2c2ccco2)nn1` (stereo not given), the cytotoxicity at 10 µM is -4.94%. In the case of `CN(C)C(=O)c1nc(-c2ccc(S(C)(=O)=O)cc2)c2cnccn12`, the cytotoxicity at 10 µM came out at 7.27%. As for `CNC(=O)c1cc(NC(=O)NC(C)CCc2cccn2C)ccc1F` (stereo not given), the cytotoxicity at 10 µM is -2.01%. Consider `COc1cc(CN(C)Cc2ccncc2)c(SC)cc1OC`, for which the cytotoxicity at 10 µM was found to be 5.54%. For `Cc1cccc(Cn2nc(C3CCNCC3)n(-c3ccccc3)c2=O)c1` the value was -4.68%; for `COc1cnc(N2C[C@@H](CN3CCOCC3)[C@@H](CO)C2)nc1`, -9.25%.
